Assay results published in ChEMBL document CHEMBL3351317 (J Med Chem, 2014).

Assays:
[1] = Distribution coefficient, log D between 1-octonol and aqueous phosphate buffer at pH 7.4; type: physicochemical; details: 1-octanol/aqueous phosphate buffer
Summary of the method: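 logD measured as distribution between 1-octanol and aqueous phosphate buffer, pH 7.4.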

[2] = Plasma clearance in beagle dog at 2 mg/kg, iv or 3.4 mg/kg, po; type: ADME, organism-based, Canis lupus familiaris
Summary of the method: (§1)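 Beagle dogs, male and female. IV dose 2 mg/kg in 5% DMSO:95% hydroxypropyl β-cyclodextrin. Oral dose 3.4 mg/kg as a 0.1% Pluronic F127 suspension. Plasma pharmacokinetic parameters derived.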

[3] = AUC (0 to 24 hrs) in beagle dog at 50 mg/kg, po; type: ADME, organism-based, Canis lupus familiaris; set-up: time < 24 hr, dose 50 mg/kg, route oral; details: plasma
Summary of the method: (§2)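 Beagle dogs (one male, one female), fed, single oral dose of suspension in 0.1% Pluronic F127; plasma AUC0-24hr in μM.h; mean of the two animals.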

[4] = AUC (0 to 24 hrs) in C57BL6 mouse at […], po; type: ADME, organism-based; set-up: time < 24 hr, dose 5.7 mg/kg, route oral; details: plasma
[5] = Half life in beagle dog at 2 mg/kg, iv; type: ADME, organism-based, Canis lupus familiaris; set-up: dose 2 mg/kg, route intravenous; details: in vivo
Summary of the method: (§3)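 Male C57BL6 mice given 3 mg/kg, male Han Wistar rats 2 mg/kg, beagle dogs (male and female) 2 mg/kg, IV as solution in 5% DMSO:95% hydroxypropyl β-cyclodextrin; plasma PK parameters determined.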

[6] = AUC (0 to 24 hrs) in Han Wistar rat at 12 mg/kg, po; type: ADME, organism-based; set-up: time < 24 hr, dose 12 mg/kg, route oral; details: plasma
Summary of the method: (§4)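 Male Han Wistar rats, fed, single oral dose of suspension in 0.1% Pluronic F127; plasma AUC0-24hr in μM.h; mean of two animals.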

[7] = Half life in Han Wistar rat at 2 mg/kg, iv; type: ADME, organism-based; set-up: dose 2 mg/kg, route intravenous; details: in vivo; summary of the method: as §3
[8] = AUC (0 to 24 hrs) in C57BL6 mouse at 31 mg/kg, po; type: ADME, organism-based; set-up: time < 24 hr, dose 31 mg/kg, route oral; details: plasma
Summary of the method: (§5)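 Male C57BL6 mice, fed, single oral dose of suspension in 0.1% Pluronic F127; plasma sampled, AUC0-24hr in μM.h; mean of two animals.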

[9] = Oral bioavailability in beagle dog at 3.4 mg/kg; type: ADME, organism-based, Canis lupus familiaris; details: in vivo; summary of the method: as §1
[10] = Stability in pH 1 to 8 buffer; type: physicochemical
[11] = AUC (0 to 24 hrs) in Han Wistar rat at […], po; type: ADME, organism-based; set-up: time < 24 hr, dose 7.1 mg/kg, route oral; details: plasma
[12] = Volume of distribution at steady state in beagle dog at 2 mg/kg, iv or 3.4 mg/kg, po; type: ADME, organism-based, Canis lupus familiaris; details: in vivo, read-out: Vdss; summary of the method: as §1
[13] = Oral bioavailability in C57BL6 mouse at 5 mg/kg; type: ADME, organism-based; details: in vivo
Summary of the method: (§6)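 Male C57BL6 mice. IV dose 3 mg/kg as a solution in 5% DMSO:95% hydroxypropyl β-cyclodextrin. Oral dose 5 mg/kg as a 0.1% HMPC/tween suspension. Plasma sampled for pharmacokinetic parameters.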

[14] = Oral bioavailability in Han Wistar rat at 5 mg/kg; type: ADME, organism-based; details: in vivo
Summary of the method: (§7)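 Male Han Wistar rats. IV dose 2 mg/kg in 5% DMSO:95% hydroxypropyl β-cyclodextrin. Oral dose 5 mg/kg as a 0.1% HMPC/tween suspension. Plasma pharmacokinetic parameters derived.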

[15] = Stability in pH 10 buffer assessed as loss of trifluoro-oxadiazole group; type: physicochemical
[16] = Plasma clearance in Han Wistar rat at 2 mg/kg, iv or 5 mg/kg, po; type: ADME, organism-based; summary of the method: as §7
[17] = Volume of distribution at steady state in C57BL6 mouse at 3 mg/kg, iv or 5 mg/kg, po; type: ADME, organism-based; details: in vivo, read-out: Vdss; summary of the method: as §6
[18] = Cmax in Han Wistar rat at 4.5 mg/kg, po; type: ADME, organism-based; set-up: dose 4.5 mg/kg, route oral; details: in vivo
[19] = Intrinsic clearance in human hepatocytes assessed per million cells; type: ADME, cell-based, Hepatocyte; details: read-out: CLH
[20] = Half life in C57BL6 mouse at 3 mg/kg, iv; type: ADME, organism-based; set-up: dose 3 mg/kg, route intravenous; details: in vivo; summary of the method: as §3
[21] = Intrinsic clearance in mouse hepatocytes assessed per million cells; type: ADME, cell-based, Hepatocyte; details: read-out: CLH
[22] = Cmax in C57BL6 mouse at […], po; type: ADME, organism-based; set-up: dose 5.7 mg/kg, route oral; details: in vivo
[23] = Cmax in beagle dog at 50 mg/kg, po; type: ADME, organism-based, Canis lupus familiaris; set-up: dose 50 mg/kg, route oral; details: in vivo
[24] = Cmax in C57BL6 mouse at 31 mg/kg, po; type: ADME, organism-based; set-up: dose 31 mg/kg, route oral; details: in vivo
[25] = Cmax in C57BL6 mouse at 11 mg/kg, po; type: ADME, organism-based; set-up: dose 11 mg/kg, route oral; details: in vivo
[26] = AUC (0 to 24 hrs) in Han Wistar rat at 154 mg/kg, po; type: ADME, organism-based; set-up: time < 24 hr, dose 154 mg/kg, route oral; details: plasma; summary of the method: as §4
[27] = Permeability from apical to basolateral side in human Caco2 cells at 10 uM; type: ADME, cell-based; details: Caco-2
Summary of the method: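 In vitro Caco-2 monolayer, compound at 10 µM. Apparent permeability (Papp) measured apical to basolateral; efflux ratio also determined.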

[28] = AUC (0 to 24 hrs) in C57BL6 mouse at 11 mg/kg, po; type: ADME, organism-based; set-up: time < 24 hr, dose 11 mg/kg, route oral; details: plasma; summary of the method: as §5
[29] = Cmax in Han Wistar rat at 19 mg/kg, po; type: ADME, organism-based; set-up: dose 19 mg/kg, route oral; details: in vivo
[30] = AUC (0 to 24 hrs) in Han Wistar rat at 4.5 mg/kg, po; type: ADME, organism-based; set-up: time < 24 hr, dose 4.5 mg/kg, route oral; details: plasma; summary of the method: as §4
[31] = Cmax in Han Wistar rat at 154 mg/kg, po; type: ADME, organism-based; set-up: dose 154 mg/kg, route oral; details: in vivo
[32] = Half life in C57BL6 mouse at 5 mg/kg, po; type: ADME, organism-based; set-up: dose 5 mg/kg, route oral; details: in vivo
[33] = Cmax in Han Wistar rat at […], po; type: ADME, organism-based; set-up: dose 7.1 mg/kg, route oral; details: in vivo
[34] = Volume of distribution at steady state in Han Wistar rat at 2 mg/kg, iv or 5 mg/kg, po; type: ADME, organism-based; details: in vivo, read-out: Vdss; summary of the method: as §7
[35] = AUC (0 to 24 hrs) in Han Wistar rat at 19 mg/kg, po; type: ADME, organism-based; set-up: time < 24 hr, dose 19 mg/kg, route oral; details: plasma; summary of the method: as §4
[36] = Cmax in C57BL6 mouse at 57 mg/kg, po; type: ADME, organism-based; set-up: dose 57 mg/kg, route oral; details: in vivo
[37] = Half life in beagle dog at 3.4 mg/kg, po; type: ADME, organism-based, Canis lupus familiaris; set-up: dose 3.4 mg/kg, route oral; details: in vivo
[38] = Cmax in beagle dog at 98 mg/kg, po; type: ADME, organism-based, Canis lupus familiaris; set-up: dose 98 mg/kg, route oral; details: in vivo
[39] = Intrinsic clearance in dog hepatocytes assessed per million cells; type: ADME, cell-based, Canis lupus familiaris, Hepatocyte; details: read-out: CLH
Mus musculus = species: Mus musculus; experiment: fCmax in mouse during 12 days study; type: ADME, organism-based; details: in vivo, 288 h
[40] = AUC (0 to 24 hrs) in beagle dog at 5 mg/kg, po; type: ADME, organism-based, Canis lupus familiaris; set-up: time < 24 hr, dose 5 mg/kg, route oral; details: plasma; summary of the method: as §2
[41] = Degradation half life in pH 10 buffer assessed as loss of trifluoro-oxadiazole group by measuring piperazine level at 25 degC; type: physicochemical
[42] = Cmax in Han Wistar rat at 12 mg/kg, po; type: ADME, organism-based; set-up: dose 12 mg/kg, route oral; details: in vivo
[43] = Plasma clearance in C57BL6 mouse at 3 mg/kg, iv or 5 mg/kg, po; type: ADME, organism-based; summary of the method: as §6
[44] = Cmax in beagle dog at 5 mg/kg, po; type: ADME, organism-based, Canis lupus familiaris; set-up: dose 5 mg/kg, route oral; details: in vivo
[45] = AUC (0 to 24 hrs) in Han Wistar rat at 100 mg/kg, po; type: ADME, organism-based; set-up: time < 24 hr, dose 100 mg/kg, route oral; details: plasma; summary of the method: as §4
[46] = Half life in Han Wistar rat at 5 mg/kg, po; type: ADME, organism-based; set-up: dose 5 mg/kg, route oral; details: in vivo
[47] = AUC (0 to 24 hrs) in C57BL6 mouse at 57 mg/kg, po; type: ADME, organism-based; set-up: time < 24 hr, dose 57 mg/kg, route oral; details: plasma; summary of the method: as §5
[48] = Cmax in Han Wistar rat at 100 mg/kg, po; type: ADME, organism-based; set-up: dose 100 mg/kg, route oral; details: in vivo
[49] = AUC (0 to 24 hrs) in beagle dog at 98 mg/kg, po; type: ADME, organism-based, Canis lupus familiaris; set-up: time < 24 hr, dose 98 mg/kg, route oral; details: plasma; summary of the method: as §2

Structure (SMILES): C[C@@H]1CN(C(=O)OC2(C(F)(F)F)COC2)CCN1c1ncc(OCc2ccc(S(C)(=O)=O)cc2F)cn1
- logD [1]: 3

Structure (SMILES): C[C@@H]1CN(c2nc(C(F)(F)F)no2)CCN1c1ncc(OCc2ccc(S(C)(=O)=O)cc2F)cn1
- logD [1]: 3.7

Structure (SMILES): C[C@@H]1CN(c2nnc(C(F)(F)F)o2)CCN1c1ncc(OCc2ccc(CS(C)(=O)=O)cc2)cn1
- logD [1]: 2.6

Structure (SMILES): C[C@@H]1CN(c2nc(C(F)(F)F)no2)CCN1c1ncc(OCc2ccc(CS(C)(=O)=O)cc2F)cn1
- clearance [2]: 1.6 mL/min/kg
- AUC(0-t) at 24 h [3]: 42 µM·h
- AUC(0-t) at 24 h [4]: 26 µM·h
- half-life [5]: 26 h
- AUC(0-t) at 24 h [6]: 33 µM·h
- half-life [7]: 6.1 h
- AUC(0-t) at 24 h [8]: 151 µM·h
- bioavailability [9]: 98%
- Stability [10]: Stable
- AUC(0-t) at 24 h [11]: 11 µM·h
- Vd [12]: 3.3 L/kg
- bioavailability [13]: 76%
- bioavailability [14]: 85%
- Stability [15]: Unstable
- clearance [16]: 11 mL/min/kg
- Vd [17]: 5.1 L/kg
- logD [1]: 3.6
- Cmax [18]: 0.8 µM
- hepatocyte CLint [19]: < 2 µL/min/1e6 cells
- half-life [20]: 6.3 h
- hepatocyte CLint [21]: 7 µL/min/1e6 cells
- Cmax [22]: 2.5 µM
- Cmax [23]: 3.2 µM
- Cmax [24]: 11.8 µM
- Cmax [25]: 3.3 µM
- AUC(0-t) at 24 h [26]: 247 µM·h
- Papp A→B at 10 µM [27]: 10 ×10⁻⁶ cm/s
- AUC(0-t) at 24 h [28]: 35 µM·h
- Cmax [29]: 7.5 µM
- AUC(0-t) at 24 h [30]: 10 µM·h
- Cmax [31]: 13.7 µM
- half-life [32]: 6.9 h
- Cmax [33]: 1.1 µM
- Vd [34]: 5.2 L/kg
- AUC(0-t) at 24 h [35]: 106 µM·h
- Cmax [36]: 29 µM
- half-life [37]: 30 h
- Cmax [38]: 5.3 µM
- hepatocyte CLint [39]: < 2 µL/min/1e6 cells
- fCmax (Mus musculus): 0.7 µM
- AUC(0-t) at 24 h [40]: 20 µM·h
- t1/2 [41]: 60 h
- Cmax [42]: 3.4 µM
- clearance [43]: 9.8 mL/min/kg
- Cmax [44]: 1.5 µM
- AUC(0-t) at 24 h [45]: 123 µM·h
- half-life [46]: 6.7 h
- AUC(0-t) at 24 h [47]: 456 µM·h
- Cmax [48]: 8 µM
- AUC(0-t) at 24 h [49]: 78 µM·h

Structure (SMILES): CC(C)c1noc(N2CCN(c3ncc(OCc4ccc(S(C)(=O)=O)cc4F)cn3)[C@H](C)C2)n1
- logD [1]: 3.4

Structure (SMILES): C[C@@H]1CN(c2nnc(C(F)(F)F)o2)CCN1c1ncc(OCc2ccc(S(C)(=O)=O)cc2)cn1
- logD [1]: 2.8

Structure (SMILES): C[C@@H]1CN(c2nnc(C(F)(F)F)o2)CCN1c1ncc(OCc2ccc(S(C)(=O)=O)cc2C#N)cn1
- logD [1]: 2.6

Structure (SMILES): C[C@@H]1CN(c2nnc(C(F)(F)F)o2)CCN1c1ncc(OCc2ccc(OS(C)(=O)=O)cc2F)cn1
- logD [1]: 3.7

Structure (SMILES): C[C@@H]1CN(C(=O)OC2(C(F)(F)F)COC2)CCN1c1ncc(OCc2ccc(CS(C)(=O)=O)cc2F)cn1
- logD [1]: 2.9

Structure (SMILES): C[C@@H]1CN(C(=O)OC2(C(F)(F)F)COC2)CCN1c1ncc(OCc2ccc(OS(C)(=O)=O)cc2F)cn1
- logD [1]: 3.7
